Tests used:
[1] = Cytotoxicity against human HepG2 cells after 24 hrs in presence of 1% FBS by resazurin dye based assay; type: cell-based
Outline: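 HepG2 cells seeded at 4000/well in DMEM with 1% FBS and allowed to attach for 24 h at 37 °C, 5% CO2. Compounds added from 300 to 0.14 µM in 3-fold steps and incubated 24 h. 10 µM resazurin added for 2 h, fluorescence read at ex/em 560/590. Percent viability computed relative to untreated and negative controls, duplicate wells.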

[2] = Selectivity index, ratio of CC50 for human HepG2 cells in presence of 1% FBS to MIC for Klebsiella pneumoniae isolate 248-33-D; type: toxicity; details: read-out: Selectivity Index
[3] = Selectivity index, ratio of CC50 for human HepG2 cells in presence of 1% FBS to MIC for Escherichia coli N4149; type: toxicity; details: read-out: Selectivity Index
[4] = Selectivity index, ratio of CC50 for human HepG2 cells in presence of 1% FBS to MIC for Pseudomonas aeruginosa QLD PSA 1; type: toxicity; details: read-out: Selectivity Index
Outline: (§1)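 Selectivity index is CC50 (1% FBS) divided by MIC. […] They then got compound at 300 to 0.14 µM (3-fold steps) for 24 h at 37 °C, 5% CO2. Resazurin (10 µM, 2 h) was read at ex/em 560/590 in duplicate wells. For MIC, CLSI broth microdilution was run in CaMHB with ~10^6 cfu/mL inoculum and 0–128 µM compound.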

Acinetobacter baumannii [5] = assay: Antibacterial activity against Acinetobacter baumannii ATCC 17978 col10 after 18 hrs by broth microdilution method; type: functional; details: ATCC 17978 col10, 18 h
Outline: (§2)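 Broth microdilution per CLSI in cation-adjusted Mueller-Hinton broth. 100 µL inoculum (~10^6 cfu/mL in CaMHB) mixed with 100 µL CaMHB containing compound, 0 to 128 µM. Incubated 18 h at 37 °C. MIC taken as the lowest concentration with no visible growth. Polymyxin B served as positive control. Isolates were stored at -80 °C in tryptone soy broth with 20% glycerol.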

Pseudomonas aeruginosa [6] = assay: Antibacterial activity against Pseudomonas aeruginosa QLD PSA 1 after 18 hrs by broth microdilution method; type: functional; details: QLD PSA 1, 18 h; outline: as §2
[7] = Selectivity index, ratio of CC50 for human HepG2 cells in presence of 1% FBS to MIC for Klebsiella pneumoniae isolate 224-11-C; type: toxicity; details: read-out: Selectivity Index
[8] = Selectivity index, ratio of CC50 for human HepG2 cells in presence of 1% FBS to MIC for vancomycin-resistant Staphylococcus aureus ATCC 700699; type: toxicity; details: read-out: Selectivity Index; outline: as §1
[9] = Selectivity index, ratio of CC50 for human HepG2 cells in presence of 1% FBS to MIC for methicillin-resistant Staphylococcus aureus ATCC 43300; type: toxicity; details: read-out: Selectivity Index; outline: as §1
[10] = Selectivity index, ratio of CC50 for human HepG2 cells in presence of 1% FBS to MIC for Acinetobacter baumannii isolate 07AC-336; type: toxicity; details: read-out: Selectivity Index
Acinetobacter baumannii [11] = assay: Antibacterial activity against Acinetobacter baumannii ATCC 19606 after 18 hrs by broth microdilution method; type: functional; details: ATCC 19606 = CIP 70.34 = JCM 6841, 18 h; outline: as §2
Acinetobacter baumannii [12] = assay: Antibacterial activity against Acinetobacter baumannii isolate 07AC-336 after 18 hrs by broth microdilution method; type: functional; details: isolate 07AC-336, 18 h; outline: as §2
[13] = Selectivity index, ratio of CC50 for human HepG2 cells in presence of 1% FBS to MIC for vancomycin-intermediate Staphylococcus aureus ATCC 700698; type: toxicity; details: read-out: Selectivity Index; outline: as §1
Pseudomonas aeruginosa [14] = assay: Antibacterial activity against Pseudomonas aeruginosa isolate M146201 after 18 hrs by broth microdilution method; type: functional; details: isolate M146201, 18 h; outline: as §2
Plasmodium falciparum [15] = assay: Growth inhibition of CQ-sensitive GFP-fused Plasmodium falciparum D10 after 90 hrs by ethidium bromide staining based flow cytometry; type: functional, organism-based; details: D10, 90 h
Outline: (§3)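 Parasites cultured in human O+ erythrocytes in RPMI-HEPES pH 7.4 with hypoxanthine, NaHCO3, gentamicin and 0.5% Albumax II under 1% O2/4% CO2 at 37 °C. Synchronised to rings with heparin plus sorbitol. Set up at 1% parasitaemia and 1% haematocrit with 10x compound added. Cultured 90 h to next-cycle trophozoites. Stained with 10 µg/mL ethidium bromide for 1 h, washed, parasitaemia counted by flow cytometry with GFP gating.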

Pseudomonas aeruginosa [16] = assay: Antibacterial activity against Pseudomonas aeruginosa isolate 912 after 18 hrs by broth microdilution method; type: functional; details: isolate 912, 18 h; outline: as §2
[17] = Selectivity index, ratio of CC50 for human HepG2 cells in presence of 1% FBS to MIC for Escherichia coli N2381; type: toxicity; details: read-out: Selectivity Index
Pseudomonas aeruginosa [18] = assay: Antibacterial activity against Pseudomonas aeruginosa isolate 19147nm after 18 hrs by broth microdilution method; type: functional; outline: as §2
Plasmodium knowlesi [19] = assay: Growth inhibition of Plasmodium knowlesi YH1 after 50 hrs by ethidium bromide staining based flow cytometry; type: functional, organism-based; details: YH1, 50 h
Outline: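 P. knowlesi YH1 cultured in human O+ erythrocytes in RPMI-HEPES with 0.5% Albumax II under 1% O2/4% CO2. Ring-synchronised parasites set up at 1% parasitaemia and 1% haematocrit with compound. Cultured 50 h to late trophozoites of the next cycle. Stained 1 h with 10 µg/mL ethidium bromide and parasitaemia counted by flow cytometry.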

Plasmodium falciparum [20] = assay: Growth inhibition of […] GFP-fused Plasmodium falciparum D10 after 90 hrs by ethidium bromide staining based flow cytometry; type: functional, organism-based; details: D10, 90 h; outline: as §3
[21] = Selectivity index, ratio of CC50 for human HepG2 cells in presence of 1% FBS to IC50 for Plasmodium knowlesi YH1; type: toxicity; details: read-out: Ratio IC50
[22] = Selectivity index, ratio of CC50 for human HepG2 cells in presence of 1% FBS to IC50 for drug-resistant GFP-fused Plasmodium falciparum D10; type: toxicity; details: read-out: Ratio IC50
Plasmodium falciparum [23] = assay: microbe, parasite or virus in culture; details: CS2, 90 h
Plasmodium knowlesi [24] = assay: microbe, parasite or virus in culture; details: YH1, 90 h
[25] = Stability in cation-adjusted Mueller-Hinton broth at 37 degC after 1 day by LC-MS analysis; type: physicochemical; details: 24 h
Outline: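 Compound was incubated under bacterial assay conditions: CaMHB, 37 °C, polypropylene microtitre wells. The species present were analysed by LCMS the next day.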

SMILES	CC50 at 24 h [1] [nM]	selectivity ratio [2]	selectivity ratio [3]	selectivity ratio [4]	MIC (Acinetobacter baumannii [5]) [µM]	MIC (Pseudomonas aeruginosa [6]) [µM]	selectivity ratio [7]	selectivity ratio [8]	selectivity ratio [9]	selectivity ratio [10]	MIC (Acinetobacter baumannii [11]) [µM]	MIC (Acinetobacter baumannii [12]) [µM]	selectivity ratio [13]	MIC (Pseudomonas aeruginosa [14]) [µM]	IC50 (Plasmodium falciparum [15]) [nM]	MIC (Pseudomonas aeruginosa [16]) [µM]	selectivity ratio [17]	MIC (Pseudomonas aeruginosa [18]) [µM]	IC50 (Plasmodium knowlesi [19]) [nM]	IC50 (Plasmodium falciparum [20]) [nM]	further results
c1ccc2c(c1)[I+]c1c-2ccc2ccccc12	720	0.02	0.02	0.17	0.52	4.2	0.02	0.17	0.34	0.09	4.2	8.4	0.17	8.4	120	2.1	0.09	2.1			
N#Cc1ccc2c(c1)-c1ccccc1[I+]2	22300	0.32	> 0.32	0.13	2.2	18	> 0.32	2.5	20	0.32	18	71	2.5	8.8	40	8.8	0.32	4.4	110	90	selectivity ratio [21]: 232; selectivity ratio [22]: 256
Clc1cccc2c1-c1ccccc1[I+]2	660	0.08	1.2	1.2	< 0.27	0.54	0.08	0.61	0.61	< 2.4	< 0.27	< 0.27	0.29	0.54	50	< 0.27	1.2	< 0.27	80	70	selectivity ratio [21]: 8.5; selectivity ratio [22]: 8.9
Fc1ccc2c(c1)[I+]c1ccccc1-2	5900	0.16	0.08	0.66	0.56	8.9	0.08	0.66	2.6	0.66	4.5	8.9	0.66	2.2	60	1.1	0.08	0.56			
c1ccc2c(c1)[I+]c1ccccc1-2	29200	0.78	0.78	3.1	0.58	9.3	0.78	1.6	6.3	1.6	9.3	19	1.6	9.3	130	4.7	0.78	2.3			IC50 (Plasmodium falciparum [23]): 40 nM; IC50 (Plasmodium knowlesi [24]): 740 nM
N#Cc1ccc2c(c1)[I+]c1ccccc1-2	3300	> 0.05	0.05	0.37	2.2	8.8	> 0.05	0.37	0.75	> 0.05	18	> 71	0.37	18	50	4.4	0.05	2.2			
Cc1ccc2c(c1)[I+]c1ccccc1-2.O=S(=O)([O-])C(F)(F)F	3600	0.05	0.05	> 0.05	1.1	> 72	0.05	0.398	0.81	0.21	9.1	18	0.41	36	230	4.5	0.05	4.5			Stability [25]: Stable
Fc1cccc2c1-c1ccccc1[I+]2	4600	0.51	4.2	1	< 0.28	4.5	0.51	2.1	2.1	4.1	0.56	1.1	2.1	1.1	50	4.5	4.2	< 0.28	80	80	selectivity ratio [21]: 59; selectivity ratio [22]: 61
Clc1ccc2c(c1)[I+]c1ccccc1-2	1100	0.06	0.13	0.51	< 0.27	2.2	0.06	0.51	0.51	0.51	2.2	2.2	0.51	2.2	70	1.1	0.13	0.54			

From ChEMBL document CHEMBL4145448, “Broad activity of diphenyleneiodonium analogues against Mycobacterium tuberculosis, malaria parasites and bacterial pathogens” (Eur J Med Chem, 2018)
